Active and inactive are the calls of the source. The rule behind the calls is not given here.
Tests used:
Cannabinoid receptor 1 [1] = target: T1, Cannabinoid receptor 1 (Homo sapiens, UniProt P21554); assay: Inverse agonist activity at human CB1 receptor expressed in CHO cell membrane assessed as reduction in GTPgammaS binding at 10 uM by [35S]GTP-gammaS binding assay; type: functional, cell membranes
Procedure, shortened: (§1)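 [35S]GTPγS binding in CHO-hCB1 membranes (hCB1R) or CHO-hCB2 membranes (hCB2R). A single 10 μM concentration of ligand was tested for change in [35S]GTPγS binding relative to basal. Agonism was read as a rise above basal, inverse agonism as a fall below basal, and neutral activity as no significant change.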

Cannabinoid receptor 2 [2] = target: T2, Cannabinoid receptor 2 (Homo sapiens, UniProt P34972); assay: Displacement of [3H]CP-55940 from CB2 receptor (unknown origin) at 1 uM by competitive binding assay
Cannabinoid receptor 1 [3] = target: T1, Cannabinoid receptor 1; assay: Displacement of [3H]CP-55940 from CB1 receptor (unknown origin) at 1 uM by competitive binding assay
Cannabinoid receptor 1 [4] = target: T1, Cannabinoid receptor 1; assay: Displacement of [3H]CP-55940 from CB1 receptor (unknown origin) by competitive binding assay
Cannabinoid receptor 2 [5] = target: T2, Cannabinoid receptor 2; assay: Displacement of [3H]CP-55940 from CB2 receptor (unknown origin) by competitive binding assay
Cannabinoid receptor 2 [6] = target: T2, Cannabinoid receptor 2; assay: Inverse agonist activity at human CB2 receptor expressed in CHO cell membrane assessed as reduction in GTPgammaS binding at 10 uM by [35S]GTP-gammaS binding assay; type: functional, cell membranes; procedure, shortened: as §1
Homo sapiens = species on record: Homo sapiens; assay: Selectivity index, ratio of Ki for CB1 receptor (unknown origin) to Ki for CB2 receptor (unknown origin) by competitive binding assay
Cannabinoid receptor 2 [7] = target: T2, Cannabinoid receptor 2; assay: Binding affinity to human CB2 receptor expressed in CHO cell membrane at 10 uM by [35S]GTP-gammaS binding assay; type: cell membranes; procedure, shortened: as §1
Cannabinoid receptor 1 [8] = target: T1, Cannabinoid receptor 1; assay: Binding affinity to human CB1 receptor expressed in CHO cell membrane at 10 uM by [35S]GTP-gammaS binding assay; type: cell membranes; procedure, shortened: as §1
Cannabinoid receptor 1 [9] = target: T1, Cannabinoid receptor 1; assay: Agonist activity at human CB1 receptor expressed in CHO cell membrane assessed as increase in GTPgammaS binding at 10 uM by [35S]GTP-gammaS binding assay; type: functional, cell membranes; procedure, shortened: as §1
Cannabinoid receptor 2 [10] = target: T2, Cannabinoid receptor 2; assay: Neutral antagonist activity at human CB2 receptor expressed in CHO cell membrane at 10 uM by [35S]GTP-gammaS binding assay; type: cell membranes; details: filed as antagonist; procedure, shortened: as §1
Cannabinoid receptor 2 [11] = target: T2, Cannabinoid receptor 2; assay: Agonist activity at human CB2 receptor expressed in CHO cell membrane assessed as increase in GTPgammaS binding at 10 uM by [35S]GTP-gammaS binding assay; type: functional, cell membranes; procedure, shortened: as §1
Cannabinoid receptor 1 [12] = target: T1, Cannabinoid receptor 1; assay: Neutral antagonist activity at human CB1 receptor expressed in CHO cell membrane at 10 uM by [35S]GTP-gammaS binding assay; type: cell membranes; details: filed as antagonist; procedure, shortened: as §1

T2 sequence (P34972 whole entry): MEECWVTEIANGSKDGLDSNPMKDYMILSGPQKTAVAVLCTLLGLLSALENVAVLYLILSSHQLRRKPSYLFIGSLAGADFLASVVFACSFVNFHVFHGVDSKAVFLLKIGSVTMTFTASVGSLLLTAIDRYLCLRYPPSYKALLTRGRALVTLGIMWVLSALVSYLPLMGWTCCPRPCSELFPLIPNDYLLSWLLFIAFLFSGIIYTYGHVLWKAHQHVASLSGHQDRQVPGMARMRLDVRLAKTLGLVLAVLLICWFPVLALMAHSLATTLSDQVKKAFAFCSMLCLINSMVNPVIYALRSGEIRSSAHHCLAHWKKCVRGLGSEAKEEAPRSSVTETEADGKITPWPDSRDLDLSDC
T1 sequence (P21554 whole entry): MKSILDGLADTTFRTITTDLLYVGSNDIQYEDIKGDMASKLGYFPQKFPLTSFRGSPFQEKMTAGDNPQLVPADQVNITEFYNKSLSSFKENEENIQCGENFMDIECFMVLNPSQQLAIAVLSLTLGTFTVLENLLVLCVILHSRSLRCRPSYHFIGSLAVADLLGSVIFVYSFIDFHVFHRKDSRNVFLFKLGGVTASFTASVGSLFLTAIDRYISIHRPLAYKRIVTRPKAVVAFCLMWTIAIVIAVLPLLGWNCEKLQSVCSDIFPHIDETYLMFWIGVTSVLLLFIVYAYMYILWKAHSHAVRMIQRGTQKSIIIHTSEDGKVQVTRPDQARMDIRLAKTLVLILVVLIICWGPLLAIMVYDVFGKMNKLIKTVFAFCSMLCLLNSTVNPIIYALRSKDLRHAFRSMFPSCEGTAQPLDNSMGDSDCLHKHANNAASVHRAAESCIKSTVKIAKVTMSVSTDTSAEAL

SMILES: Cc1c(C(=O)NN2CCCCC2)nn(-c2ccc(Cl)cc2Cl)c1-c1ccc(I)cc1
- Activity (Cannabinoid receptor 1 [1]; filed as inverse agonist): Active

SMILES: N#Cc1ccc(Cn2cc(/C=C3/C(=O)C4CCN3CC4)c3cccnc32)cc1
- inhibition (Cannabinoid receptor 2 [2]): 64.1%
- inhibition (Cannabinoid receptor 1 [3]): 55.7%

SMILES: O=C1/C(=C/c2cn(Cc3ccc(Cl)cc3)c3ncccc23)N2CCC1CC2
- inhibition (Cannabinoid receptor 2 [2]; filed as inverse agonist): 74.8%
- Ki (Cannabinoid receptor 1 [4]): 704 nM
- inhibition (Cannabinoid receptor 1 [3]; filed as inverse agonist): 68.9%
- Ki (Cannabinoid receptor 2 [5]): 115 nM
- Activity (Cannabinoid receptor 2 [6]; filed as inverse agonist): Active
- Ratio Ki (Homo sapiens): 6.1
- Activity (Cannabinoid receptor 1 [1]; filed as inverse agonist): Active

SMILES: O=C1/C(=C/c2cn(CCN3CCCC3)c3ncccc23)N2CCC1CC2
- inhibition (Cannabinoid receptor 2 [2]): 56.6%
- inhibition (Cannabinoid receptor 1 [3]): 39.4%

SMILES: OC1/C(=C/c2cn(Cc3ccccc3)c3ncccc23)N2CCC1CC2 (racemic)
- inhibition (Cannabinoid receptor 2 [2]): 0%
- inhibition (Cannabinoid receptor 1 [3]): 0%

SMILES: O=C1/C(=C/c2cn(CCN3CCOCC3)c3ncccc23)N2CCC1CC2
- inhibition (Cannabinoid receptor 2 [2]): 7.92%
- inhibition (Cannabinoid receptor 1 [3]): 0%

SMILES: COc1ccc(Cn2cc(/C=C3/C(=O)C4CCN3CC4)c3cccnc32)cc1
- inhibition (Cannabinoid receptor 2 [2]): 27.5%
- inhibition (Cannabinoid receptor 1 [3]): 22.4%

SMILES: O=C1/C(=C/c2cn(Cc3ccc(F)cc3)c3ncccc23)N2CCC1CC2
- inhibition (Cannabinoid receptor 2 [2]): 100%
- Ki (Cannabinoid receptor 1 [4]): 218 nM
- inhibition (Cannabinoid receptor 1 [3]): 87.6%
- Activity (Cannabinoid receptor 2 [7]): Active
- Ki (Cannabinoid receptor 2 [5]): 23.7 nM
- Activity (Cannabinoid receptor 1 [8]): Active
- Ratio Ki (Homo sapiens): 9.2

SMILES: O=C1/C(=C/c2cn(Cc3ccccc3)c3ncccc23)N2CCC1CC2
- inhibition (Cannabinoid receptor 2 [2]; filed as antagonist): 79.9%
- Ki (Cannabinoid receptor 1 [4]): 2900 nM
- Activity (Cannabinoid receptor 1 [9]): inactive
- Activity (Cannabinoid receptor 2 [10]): Active
- inhibition (Cannabinoid receptor 1 [3]): 15.1%
- Activity (Cannabinoid receptor 2 [11]): inactive
- Ki (Cannabinoid receptor 2 [5]): 110 nM
- Activity (Cannabinoid receptor 2 [6]): inactive
- Ratio Ki (Homo sapiens): 26.3
- Activity (Cannabinoid receptor 1 [1]): inactive
- Activity (Cannabinoid receptor 1 [12]): Active

SMILES: COc1ccc(C(=O)c2c(C)n(CCN3CCOCC3)c3cc(I)ccc23)cc1
- Activity (Cannabinoid receptor 2 [6]; filed as inverse agonist): Active

SMILES: O=C1/C(=C/c2cn(Cc3cccc(C(F)(F)F)c3)c3ncccc23)N2CCC1CC2
- inhibition (Cannabinoid receptor 2 [2]): 56.7%
- inhibition (Cannabinoid receptor 1 [3]): 42.5%

SMILES: OC1/C(=C/c2cn(Cc3ccc(Cl)cc3)c3ncccc23)N2CCC1CC2 (racemic)
- inhibition (Cannabinoid receptor 2 [2]): 58.5%
- inhibition (Cannabinoid receptor 1 [3]): 58.2%

SMILES: O=C1/C(=C/c2cn(Cc3ccc(Br)cc3)c3ncccc23)N2CCC1CC2
- inhibition (Cannabinoid receptor 2 [2]; filed as antagonist): 67.6%
- Ki (Cannabinoid receptor 1 [4]): 1110 nM
- Activity (Cannabinoid receptor 2 [10]): Active
- inhibition (Cannabinoid receptor 1 [3]; filed as inverse agonist): 74.2%
- Ki (Cannabinoid receptor 2 [5]): 625 nM
- Ratio Ki (Homo sapiens): 1.8
- Activity (Cannabinoid receptor 1 [1]; filed as inverse agonist): Active

Reference: ChEMBL document CHEMBL4699478, “7-Azaindolequinuclidinones (7-AIQD): A novel class of cannabinoid 1 (CB1) and cannabinoid 2 (CB2) receptor ligands” (Bioorg Med Chem Lett, 2020)
